Results collected from several papers.
DUOX2: DUOX2 (Homo sapiens, UniProt Q9NRD8)
MPO: Myeloperoxidase (MPO, Homo sapiens, UniProt P05164)
HTR1F: 5-hydroxytryptamine receptor 1F (HTR1F, Homo sapiens, UniProt P30939)

O=c1oc2cc(O)ccc2c2ccc(O)cc12
Kd (Glutaminase kidney isoform, mitochondrial (GLS, Homo sapiens, UniProt O94925); binding, SPR): 0.000266 µM

C[C@@H]1CN(C(=O)[C@@H]2CN(C(C)(C)C)C[C@H]2c2ccc(F)cc2F)C[C@H](C)[C@@]1(O)c1ccccc1
Ki (Melanocortin receptor 4 (MC4R, Homo sapiens, UniProt P32245); ligand displacement, radioligand): 0.199 µM

Cc1coc2c1C(=O)C(=O)c1c-2ccc2c1CCCC2(C)CO (stereo not shown)
IC50 (DUOX2; enzyme activity, inhibitor; cell membranes): 8.9 µM

COc1ccc(CNC(=O)c2cc3c(cc2[N+](=O)[O-])OCO3)cc1
IC50 (MPO; enzyme activity, inhibitor): 4.5 µM

CN(C)CCOC1=Cc2ccccc2Sc2ccc(Cl)cc21
EC50 (HTR1F; G protein activation, agonist, BRET): 1.82 µM

C[C@H]1COC2=C1C(=O)C(=O)c1c2ccc2c1CCCC2(C)C
IC50 (DUOX2; enzyme activity, inhibitor; cell membranes): 2.1 µM

CC(=O)c1cccc(NC(=O)c2cc3c(cc2[N+](=O)[O-])OCO3)c1
IC50 (MPO; enzyme activity, inhibitor): 10 µM

CCOc1ccccc1OCCN[C@H](C)Cc1ccc(OC)c(S(N)(=O)=O)c1
IC50 (Anoctamin-1 (Ano1, Mus musculus, UniProt Q8BHY3); ion current, inhibitor, patch clamp): 7.22 µM

Nc1ncnc2c1ncn2[C@@H]1O[C@H](COP(=O)(O)OP(=O)(O)OP(=O)(O)OP(=O)(O)OP(=O)(O)OC[C@H]2O[C@@H](n3cnc4c(N)ncnc43)[C@H](O)[C@@H]2O)[C@@H](O)[C@H]1O
Kd (adk (Escherichia coli, UniProt P69441); binding, ITC): 0.2 µM

CCCC(=O)NCCCN1CCc2c([nH]c3ccc(Cl)cc23)C1
IC50 (Sodium-dependent noradrenaline transporter (SLC6A2, Homo sapiens, UniProt P23975); transporter uptake, inhibitor): 250 µM

CN1CCN2c3ccccc3Cc3ccccc3C2C1 (stereo not shown)
EC50 (HTR1F; G protein activation, agonist, BRET): 0.0475 µM

CC(C)CCC[C@@H](C)[C@H]1CC[C@H]2[C@@H]3CC[C@H]4C[C@H](N)CC[C@]4(C)[C@H]3CC[C@]12C
IC50 (Phosphatidylinositol 3,4,5-trisphosphate 5-phosphatase 1 (INPP5D, Homo sapiens, UniProt Q92835); enzyme activity, inhibitor, absorbance; pH 7.4): 22.4 µM

O=c1oc(-c2cccnc2)nc2ccccc12
IC50 (Plasma kallikrein (KLKB1, Homo sapiens, UniProt P03952); enzyme activity, inhibitor, absorbance): > 50 µM
